APJ ag: agonists of human apelin receptor APJ, primary screen, CHO-K1 cells, PathHunter beta-arrestin, luminescence; P35414; 0% DMSO wells, 100% apelin; activation, % at 20 µM; hit rate 0.11% among 330,000; AID 2520, 2010;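 active = activation more than six SD over the plate average, tested at 20 µM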;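 note: 0% = DMSO alone and 100% = apelin-13 at 10 nM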
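assay system = CHO-K1 APJ beta-arrestin complementation cell line | input = cell density 1000 per well | dosing = compound 20 µM once, DMSO 1% | timing = compound 90 min 25 °C, reagent 1 h | measured by = luminescence from split beta-galactosidase complementation, Galacton Star/Emerald II substrate | read-out basis = APJ agonist activity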
EBI2 antag: EBI2 receptor antagonists, beta-arrestin recruitment, primary screen, cell-based, luminescence, 7a,25-OHC stimulation, uHTS | G-protein coupled receptor 183 (Homo sapiens), P32249 | 7a,25-OHC stimulated | inhibition, % at 5 µM | hit rate 0.81% among 360,000; in the data active = inhibition above about 38%;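 note: enzyme fragment complementation signal reports receptor beta-arrestin coupling in cells; 0% = agonist plus DMSO wells and 100% = wells without agonist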
CXCR6 inh: CXCR6 receptor inhibitors, primary screen, cell-based, beta-arrestin, luminescence, CHO-K1 PathHunter, 1536-well; inhibition, % at 20 µM; hit rate 0.36% among 360,000; AID 602244, 2012; in the data active = inhibition above about 34%, passing the limit was not always enough;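 note: antagonist mode with CXCL16 agonist at 10 nM final; 0% = 10 nM CXCL16 with DMSO and 100% = unstimulated wells without agonist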
CCR6 antag: CCR6 receptor antagonists, primary screen, cell-based, CHO-K1, luminescence, beta-arrestin, uHTS. C-C chemokine receptor type 6 (Homo sapiens), P51684. CHO-K1 CCR6 PathHunter beta-arrestin, CCL20-stimulated. inhibition, % at 20 µM. hit rate 0.49% among 340,000. AID 493098, 2011;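 active = compounds whose inhibition of the agonist-driven luminescence signal at 20 µM reaches about 50%, limit read from the data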;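 note: cells stimulated with CCL20 at 14 nM final; plate controls were DMSO with CCL20 for no effect and DMSO without agonist for full effect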
Target sequence (P51684 whole entry, looked up): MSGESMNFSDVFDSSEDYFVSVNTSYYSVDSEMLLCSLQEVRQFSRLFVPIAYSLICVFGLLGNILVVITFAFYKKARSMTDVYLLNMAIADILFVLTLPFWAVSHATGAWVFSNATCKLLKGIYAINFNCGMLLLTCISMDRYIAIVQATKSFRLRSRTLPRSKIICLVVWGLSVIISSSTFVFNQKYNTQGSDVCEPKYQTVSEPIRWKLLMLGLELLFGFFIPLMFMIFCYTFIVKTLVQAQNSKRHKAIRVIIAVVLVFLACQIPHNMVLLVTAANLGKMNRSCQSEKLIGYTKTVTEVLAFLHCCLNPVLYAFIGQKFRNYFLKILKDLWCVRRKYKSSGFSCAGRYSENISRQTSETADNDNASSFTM
APJ antagonist: antagonists of human apelin receptor APJ, primary screen, CHO-K1 cells, beta-arrestin complementation, luminescence | P35414 | inhibition, % at 20 µM | hit rate 0.32% among 330,000 | AID 2521, 2010;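 active = inhibition above about 40% at 20 µM, limit read from the data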;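 note: cells challenged with 10 nM apelin-13 agonist together with compound; plate controls were apelin-13 plus DMSO wells for no effect and DMSO wells lacking apelin-13 for full effect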
Starred values were filed as active, the others as inactive. Compounds with a hit are over-represented: about 1.5% of the library has one in this group of screens.

O=C1Nc2ccc(Br)cc2/C1=N\N=C\C1=C(N2CCOCC2)C(=C/c2ccccc2)/CC1 was read as EBI2 antag 6.9, CXCR6 inh 40.9* and CCR6 antag 55.4*.
For COc1cccc2sc(Nc3nc(-c4ccncc4)cs3)nc12 the results were APJ ag 0.5, EBI2 antag 73.0*, CXCR6 inh 31.8, CCR6 antag 30.4 and APJ antagonist 19.1.
Screening O=C1N(Cc2ccccc2)c2ccc(Br)cc2[C@]12C[C@H](O)CO2 returned EBI2 antag -1.0.
CCCn1c(CNc2ccccc2O)nc2ccccc21 was read as APJ ag 6.8, EBI2 antag -11.1, CXCR6 inh 30.9, CCR6 antag 62.5* and APJ antagonist -55.5.
Screening CN(CC(=O)Nc1ccc(Cl)c(C(F)(F)F)c1)C(=O)CNC(=O)C1CCCCC1 returned APJ ag -3.4, EBI2 antag -17.1, CXCR6 inh -5.9, CCR6 antag 9.5 and APJ antagonist 2.1.
Cc1ccc(F)c(S(=O)(=O)NC(=O)C2(C)CCN2C(=O)c2ccccc2)c1 (stereo unspecified) was read as EBI2 antag 2.7 and CXCR6 inh -0.4.
For Cc1cccc(C(=O)NCC(c2ccc(F)cc2)N2CCOCC2)c1 (stereo unspecified) the results were APJ ag -2.6, EBI2 antag 2.8, CXCR6 inh 3.5, CCR6 antag -7.7 and APJ antagonist -17.5.
`O=[N+]([O-])c1ccc2c(c1Nc1ccccc1)=NC1(CCCCC1)N=2` gave APJ ag 6.2, EBI2 antag 66.5*, CXCR6 inh 12.3, CCR6 antag -6.9 and APJ antagonist 3.9.
Screening N=c1c(C(=O)NC2CCCCC2)cc2c(=O)n3ccccc3nc2n1Cc1ccccc1 returned APJ ag 0.3, EBI2 antag 12.1, CXCR6 inh 22.3, CCR6 antag 7.7 and APJ antagonist -18.4.
`CC(C)CC(C(=O)NCc1ccccn1)N1C(=O)c2ccccc2C1=O` (stereo unspecified) gave APJ ag -1.2, EBI2 antag -0.9, CXCR6 inh 0.9, CCR6 antag -12.1 and APJ antagonist -7.3.
For CCOC(=O)C1=C(C)NC(c2cccs2)C(=O)N1 (stereo unspecified) the results were APJ ag -1.7, EBI2 antag -5.6, CXCR6 inh -1.3, CCR6 antag -5.8 and APJ antagonist 3.6.
For S=C(NCC1CCCO1)N1CCN(Cc2ccccc2Cl)CC1 (stereo unspecified) the results were APJ ag -3.4, EBI2 antag -1.8, CXCR6 inh 3.1, CCR6 antag 13.0 and APJ antagonist 7.0.
`O=C(NC1CCCC1)c1nc(-c2c(F)cccc2F)oc1-c1ccccc1` gave EBI2 antag -66.5.
For CC(C)N1C(=O)/C(=C/c2nc3ccccc3c(=O)n2-c2ccccc2)c2ccccc21 the results were APJ ag -1.2, EBI2 antag 56.0*, CXCR6 inh 13.3, CCR6 antag 11.2 and APJ antagonist 30.6.
CC(=O)[C@]1(O)Cc2c(O)c3c(c(O)c2[C@@H](O[C@H]2C[C@H](N)[C@H](O)[C@H](C)O2)C1)C(=O)c1ccccc1C3=O was read as APJ ag -2.6, CCR6 antag 81.2* and APJ antagonist 36.5.
Screening N#C/C(=C\c1ccc(O)cc1)c1nc2ccccc2o1 returned APJ ag -5.2, EBI2 antag 2.0, CXCR6 inh 23.4, CCR6 antag 40.0 and APJ antagonist 45.1*.
COc1ccc(Nc2c([N+](=O)[O-])ccc3c2=NC2(CCCCC2)N=3)cc1 was read as APJ ag -0.8, EBI2 antag 61.1*, CXCR6 inh -3.3, CCR6 antag 10.1 and APJ antagonist -19.7.
CCOC(=O)C1CCCN(C(=O)c2ccc(F)c(Cl)c2)CC1 (stereo unspecified) was read as EBI2 antag -1.6 and CXCR6 inh 1.2.
Screening O=C(CSc1nc(-c2ccc(F)cc2)nc2c1Cc1ccccc1O2)Nc1cccc(C(=O)O)c1 returned EBI2 antag -2.9, CXCR6 inh 2.6 and CCR6 antag 51.9*.
NNc1nc(-c2ccccc2)cs1 was read as APJ ag -5.0, EBI2 antag 3.1, CXCR6 inh 18.8, CCR6 antag 59.4* and APJ antagonist 29.7.

High-throughput results as filed in PubChem.
